Key:
[1] = Oral bioavailability in rat; details: in vivo
[2] = target: T1, Integrin alpha-4/beta-1 (Homo sapiens, UniProt P05556+P13612); assay: Inhibition of europium labeled human VCAM1/Fc chimera binding to human VLA-4 alpha-4-beta-1 expressed in Chinese hamster 4B4 cells by fluorimetric assay; assay type: cell-based
[3] = Drug level in BALB/c mouse serum at 10 mg/kg, po after 15 mins; assay type: ADME, organism-based; parameters: dose 10 mg/kg, route oral; details: read-out: Drug uptake
Summary of the method: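 Serum (final 0.01-10%) assayed in the VLA-4/VCAM-1 binding assay, and concentration estimated from a calibration curve of compound spiked into untreated mouse serum.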

[4] = in vivo; details: rat, plasma
[5] = Clearance in Sprague-Dawley rat at 10 mg/kg, iv; assay type: ADME, organism-based; parameters: dose 10 mg/kg, route intravenous; details: in vivo
[6] = target: T1, Integrin alpha-4/beta-1; assay: Inhibition of europium labeled human VCAM1/Fc chimera binding to human VLA-4 alpha-4-beta-1 expressed in Chinese hamster 4B4 cells in presence of 3% HSA by fluorimetric assay; assay type: cell-based
Summary of the method: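 CHO-K1 4B4 cells transfected with human α4 and β1, plated at 3 × 10⁵ cells/mL and cultured 2 days, washed with HEPES pH 7.5 buffer containing Ca, Mg, Mn. Compound plus Eu-labeled human VCAM-1/Fc (final 1 nM), with or without human serum albumin, 60 min at room temperature; washed, Eu time-resolved fluorescence read; duplicates.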

[7] = Volume of distribution at steady state in Sprague-Dawley rat at 10 mg/kg, iv; assay type: ADME, organism-based; parameters: dose 10 mg/kg, route intravenous; details: in vivo, read-out: Vdss
[8] = target: Integrin alpha-4/beta-7 (Homo sapiens) (UniProt P13612+P26010); details: at 4 µg/mL
[9] = Protein binding in plasma
[10] = Half life in Sprague-Dawley rat at 10 mg/kg, iv; assay type: ADME, organism-based; parameters: dose 10 mg/kg, route intravenous; details: in vivo

T1 sequence (P05556 whole entry): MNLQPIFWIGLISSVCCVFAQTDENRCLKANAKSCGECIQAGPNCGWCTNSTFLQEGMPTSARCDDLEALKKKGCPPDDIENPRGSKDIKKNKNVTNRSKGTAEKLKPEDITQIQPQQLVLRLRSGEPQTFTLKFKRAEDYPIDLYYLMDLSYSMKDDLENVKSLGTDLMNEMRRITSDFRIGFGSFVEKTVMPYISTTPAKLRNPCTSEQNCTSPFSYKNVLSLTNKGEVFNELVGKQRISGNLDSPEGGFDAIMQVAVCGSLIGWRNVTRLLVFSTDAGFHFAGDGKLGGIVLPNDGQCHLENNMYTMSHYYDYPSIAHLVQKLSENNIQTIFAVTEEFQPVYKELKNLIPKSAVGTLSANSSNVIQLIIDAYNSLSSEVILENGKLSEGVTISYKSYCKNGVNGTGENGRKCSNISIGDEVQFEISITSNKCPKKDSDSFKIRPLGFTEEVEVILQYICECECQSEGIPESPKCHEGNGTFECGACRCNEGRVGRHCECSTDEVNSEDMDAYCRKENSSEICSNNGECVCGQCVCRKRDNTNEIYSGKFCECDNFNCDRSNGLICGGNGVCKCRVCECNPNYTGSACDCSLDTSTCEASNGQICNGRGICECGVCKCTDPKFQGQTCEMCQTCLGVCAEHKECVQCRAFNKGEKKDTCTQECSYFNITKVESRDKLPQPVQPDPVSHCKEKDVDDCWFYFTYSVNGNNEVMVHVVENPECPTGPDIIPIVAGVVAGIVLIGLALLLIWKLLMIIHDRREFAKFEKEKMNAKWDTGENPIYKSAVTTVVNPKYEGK
T1 sequence (P13612 whole entry): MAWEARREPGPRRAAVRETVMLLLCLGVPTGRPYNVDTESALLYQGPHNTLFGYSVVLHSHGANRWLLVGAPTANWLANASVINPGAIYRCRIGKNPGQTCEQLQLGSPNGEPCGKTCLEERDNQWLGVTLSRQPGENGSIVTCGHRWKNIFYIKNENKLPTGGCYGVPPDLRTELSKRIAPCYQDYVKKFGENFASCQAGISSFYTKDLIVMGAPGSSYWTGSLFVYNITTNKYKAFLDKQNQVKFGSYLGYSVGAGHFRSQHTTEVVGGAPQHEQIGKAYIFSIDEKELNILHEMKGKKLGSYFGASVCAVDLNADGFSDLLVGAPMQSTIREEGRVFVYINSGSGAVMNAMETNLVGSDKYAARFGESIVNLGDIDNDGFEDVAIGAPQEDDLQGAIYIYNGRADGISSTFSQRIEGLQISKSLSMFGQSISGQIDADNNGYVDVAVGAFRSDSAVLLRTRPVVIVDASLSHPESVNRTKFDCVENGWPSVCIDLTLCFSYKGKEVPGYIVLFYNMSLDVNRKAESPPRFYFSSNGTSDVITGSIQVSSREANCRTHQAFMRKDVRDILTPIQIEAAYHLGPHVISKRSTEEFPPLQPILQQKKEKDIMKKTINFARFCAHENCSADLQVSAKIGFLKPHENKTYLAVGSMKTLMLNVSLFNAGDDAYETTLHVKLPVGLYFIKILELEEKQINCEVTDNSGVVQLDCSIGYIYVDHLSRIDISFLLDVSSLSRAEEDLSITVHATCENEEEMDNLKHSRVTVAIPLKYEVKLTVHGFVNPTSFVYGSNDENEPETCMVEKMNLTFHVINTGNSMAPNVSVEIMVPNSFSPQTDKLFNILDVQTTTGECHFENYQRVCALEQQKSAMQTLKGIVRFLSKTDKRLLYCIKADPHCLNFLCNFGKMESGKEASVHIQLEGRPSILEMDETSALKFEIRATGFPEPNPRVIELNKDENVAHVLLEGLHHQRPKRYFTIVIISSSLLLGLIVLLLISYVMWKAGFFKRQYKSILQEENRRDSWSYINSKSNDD

- bioavailability [1]: 24%
- IC50 [2]: 2.8 nM
- concentration at 0.25 h [3]: 373 ng/mL
- clearance [4]: 12.2 mL/min/kg
- clearance [5]: 12.2 mL/min/kg
- IC50 [6]: 45 nM
- Vd [7]: 0.317 L/kg
- inhibition [8]: 46%
- fraction unbound [9]: 0.03
- half-life [10]: 48 min
SMILES: Cc1ccccc1Nc1nc2ccc(CC(=O)N3C[C@@H](F)C[C@H]3CO[C@H]3CC[C@H](C(=O)O)CC3)cc2o1
